In ChEMBL document CHEMBL1153707 (Eur J Med Chem, 2010):

Columns and labels:
[1] = target: Cyclin-dependent kinase 5/CDK5 activator 1 (Homo sapiens, UniProt Q00535); experiment: Inhibition of human CDK5/p25; assay type: protein-complex assay
Procedure, shortened: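 CDK5/p25 kinase activity measured with 15 ATP and histone H1 as protein substrate; IC50 derived from dose-response curves.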

[2] = target: Glycogen synthase kinase-3 (Homo sapiens, UniProt P49840+P49841); experiment: Inhibition of human GSK3alpha/ GSK3-beta; assay type: protein assay
[3] = target: Casein kinase I isoform alpha/subunit beta (Homo sapiens, UniProt P48729+P67870); experiment: Inhibition of human CK1-alpha/CK2beta; assay type: protein-complex assay
Casein kinase I isoform alpha/subunit beta, sequence (P67870 whole entry, canonical isoform): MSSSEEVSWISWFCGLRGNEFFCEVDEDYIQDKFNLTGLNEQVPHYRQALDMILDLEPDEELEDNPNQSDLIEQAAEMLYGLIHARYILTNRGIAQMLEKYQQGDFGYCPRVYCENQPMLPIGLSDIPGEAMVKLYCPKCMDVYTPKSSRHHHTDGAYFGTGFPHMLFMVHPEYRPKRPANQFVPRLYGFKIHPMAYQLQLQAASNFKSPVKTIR
Casein kinase I isoform alpha/subunit beta, sequence (P48729 whole entry, canonical isoform): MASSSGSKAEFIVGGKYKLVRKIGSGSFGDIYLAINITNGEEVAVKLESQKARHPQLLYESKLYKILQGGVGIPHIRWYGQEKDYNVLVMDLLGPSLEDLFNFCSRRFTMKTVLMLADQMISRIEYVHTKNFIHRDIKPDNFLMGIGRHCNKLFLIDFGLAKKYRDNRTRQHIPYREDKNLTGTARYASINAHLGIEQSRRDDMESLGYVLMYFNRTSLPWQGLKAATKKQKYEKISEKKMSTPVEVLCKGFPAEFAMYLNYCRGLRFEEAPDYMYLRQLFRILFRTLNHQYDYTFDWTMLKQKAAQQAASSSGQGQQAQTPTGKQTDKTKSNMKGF

[4] = tested on: SF-268; experiment: Cytotoxicity against human SF268 cells; assay type: functional

Cyclin-dependent kinase 5/CDK5 activator 1, sequence (Q00535 whole entry): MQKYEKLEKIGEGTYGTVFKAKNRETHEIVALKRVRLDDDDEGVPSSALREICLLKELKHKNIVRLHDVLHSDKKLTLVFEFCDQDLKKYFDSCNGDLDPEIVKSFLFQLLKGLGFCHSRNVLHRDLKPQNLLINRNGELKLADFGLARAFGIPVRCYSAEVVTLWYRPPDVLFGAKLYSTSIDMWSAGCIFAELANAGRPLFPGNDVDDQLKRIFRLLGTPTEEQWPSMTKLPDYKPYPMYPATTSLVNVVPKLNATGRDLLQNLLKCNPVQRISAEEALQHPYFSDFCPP
Cyclin-dependent kinase 5/CDK5 activator 1, sequence (Q15078 whole entry, further chain): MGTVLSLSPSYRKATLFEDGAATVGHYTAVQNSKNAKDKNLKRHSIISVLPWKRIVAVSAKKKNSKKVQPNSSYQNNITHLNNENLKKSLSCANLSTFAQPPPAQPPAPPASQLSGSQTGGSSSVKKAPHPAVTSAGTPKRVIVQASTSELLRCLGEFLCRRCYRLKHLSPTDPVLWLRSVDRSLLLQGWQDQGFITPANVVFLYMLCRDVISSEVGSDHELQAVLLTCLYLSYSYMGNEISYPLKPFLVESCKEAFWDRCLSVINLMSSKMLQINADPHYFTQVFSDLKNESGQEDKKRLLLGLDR

SMILES	IC50 [1] [µM]	IC50 [2] [µM]	IC50 [3] [µM]	GI50 [4] [µM]
CN1C(=O)/C(=C/c2ccc3c(c2)OCO3)N=C1NCC/N=C/c1ccc(Cl)cc1	> 100	> 100	> 100	
COc1cc(/C=N/CCNC2=N/C(=C\c3ccc4c(c3)OCO4)C(=O)N2C)cc(OC)c1OC	> 100	> 100	> 100	
CN1C(=O)/C(=C/c2ccc3c(c2)OCO3)N=C1NCCNCc1ccc2c(c1)OCC2	> 100	> 10	> 100	
CN1C(=O)/C(=C/c2ccc3c(c2)OCO3)N=C1NCCNCc1ccc2c(c1)OCCO2	> 100	> 10	> 100	
COc1ccc(CNCCNC2=N/C(=C\c3ccc4c(c3)OCO4)C(=O)N2C)cc1	> 100	> 10	> 100	
CN1C(=O)/C(=C/c2ccc3c(c2)OCO3)N=C1NCCN.Cl	> 100	1.4	> 100	
COc1ccc(/C=N/CCNC2=N/C(=C\c3ccc4c(c3)OCO4)C(=O)N2C)cc1	> 100	7.3	> 100	
CN1C(=O)/C(=C/c2ccc3c(c2)OCO3)N=C1NCC/N=C/c1ccc([N+](=O)[O-])cc1	> 100	> 100	> 100	
CN1C(=O)/C(=C/c2ccc3c(c2)OCO3)N=C1NCC/N=C/c1ccc2c(c1)OCO2	> 100	0.86	> 100	
CN1C(=O)/C(=C/c2ccc3c(c2)OCO3)N=C1N [LEUCETTAMINE B]		15	> 100	
COc1cc(/C=C2\N=C(N)NC2=O)ccc1O [POLYANDROCARPAMINE A]				65

Further lines, with some results ahead:

IC50 [1] [µM]	IC50 [2] [µM]	IC50 [3] [µM]	SMILES	GI50 [4] [µM]
> 100	> 100	> 100	CN1C(=O)/C(=C/c2ccc3c(c2)OCO3)N=C1NCCNCc1ccc(Cl)cc1	
> 100	15	> 100	CN1C(=O)/C(=C/c2ccc3c(c2)OCO3)N=C1NCC/N=C/c1ccc2c(c1)OCC2	
> 100	> 100	> 100	CN1C(=O)/C(=C/c2ccc3c(c2)OCO3)N=C1NCCNCc1ccc([N+](=O)[O-])cc1	
> 100	> 100	> 100	COc1cc(CNCCNC2=N/C(=C\c3ccc4c(c3)OCO4)C(=O)N2C)cc(OC)c1OC	
> 100	7	> 100	CN1C(=O)/C(=C/c2ccc3c(c2)OCO3)N=C1NCC/N=C/c1ccccc1	
> 100	38	> 100	CN1C(=O)/C(=C/c2ccc3c(c2)OCO3)N=C1NCC/N=C/c1ccc2c(c1)OCCO2	
> 100	> 10	> 100	CN1C(=O)/C(=C/c2ccc3c(c2)OCO3)N=C1NCCNCc1ccccc1	
> 100	> 10	> 100	CN1C(=O)/C(=C/c2ccc3c(c2)OCO3)N=C1NCCNCc1ccc2c(c1)OCO2	
